Entries after “also recorded” stand apart in the source; their conditions may differ. Where two headings read alike, the source gives them in different places.
Columns and labels:
[1] = tested on: PDGx XD456 glioma cell line; test: PrestoBlue cell viability assay, XD456; assay type: cell-based, human; conditions: read-out: IC50 cell viability, 48 hours of treatment
[2] = tested on: PDGx XD456 intracranial glioma; test: in vivo mouse intracranial glioma model; set-up: species or system athymic nude mice; conditions: 15 mg/kg, twice a day for three weeks, intraperitoneal
Summary of the method: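 Athymic nude mice bore intracranial PDGx XD456 cells transduced with firefly luciferase and EGFP. After 4.5 days of tumour establishment, mice were randomised to vehicle or test compound, 15 mg/kg ip twice daily for three weeks. Tumour bioluminescence (radiance) was imaged at weeks 2 and 3, with body weight tracked; n=5, Student t-test. Brain slices were checked for EGFP and immunostained for HuR, Bcl2 and Mcl1.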

U251 glioma cell line [3] = test: cell cycle analysis; assay type: cell-based; conditions: 10 uM for 18 hours
primary human astrocytes = test: toxicity in primary human astrocytes; assay type: cell-based
Summary of the method: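 Primary human neurons (poly-L-lysine plates) or astrocytes were treated up to 25 uM for 48 h. Cells were fixed in 3.7% paraformaldehyde (pH 7.4) for 13 min, permeabilised with 0.3% Triton X-100 and blocked with 3% BSA/glycine. Staining used anti-cleaved caspase-3 (1:200, overnight 4°C) and Alexa 594 secondary, with DAPI counterstain. Percent positive cells was scored; at least three experiments.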

[4] = tested on: U251 cells expressing Fluc construct; test: split firefly luciferase assay, control reporter; assay type: cell-based
Summary of the method: (§1)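 Stable U251 lines carried doxycycline-inducible HuR-Nluc plus HuR-Cluc (dimer reporter) or full-length Fluc (control reporter), kept under hygromycin B and G418. 30,000–50,000 cells/well were induced with doxycycline 0.75 ug/ml for 48 h, then given test compound or vehicle for 6 h. Luminescence was read with D-luciferin substrate.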

LN229 glioma cell line [5] = test: cell cycle analysis; assay type: cell-based; conditions: 10 uM for 18 hours
XD456 cell line [6] = test: attached cell colony formation assay, XD456; assay type: cell-based, human
[7] = target: HuR dimerization (HuR-Nluc + HuR-Cluc reporter, U251 cells) (Homo sapiens, UniProt Q15717); test: cell-based split firefly luciferase - HuR dimerization assay
Summary of the method: as §1

kinases = test: SelectScreen kinase profiling; assay type: biochemical; conditions: compared to the parent SRI-41664
Summary of the method: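 Done as an outsourced SelectScreen kinase profiling service. 10-point titrations were run against NTRK1, AAK1, IRAK1, PIM1 and cMET kinases.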

primary human neurons = test: toxicity in primary human neurons; assay type: cell-based
LN229 glioma cell line [8] = test: PrestoBlue cell viability assay, LN229; assay type: cell-based; conditions: read-out: IC50 cell viability, 48 hours of treatment
Summary of the method: (§2)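 PrestoBlue viability read-out after 48 h exposure to the test compound. U251 and LN229 were grown in DMEM/F12 with 10% FBS, 2 mM L-glutamine and 100 U/ml penicillin/streptomycin. Data were normalised to vehicle-treated cells, and dose-response curves were fitted with the Boltzmann equation to give IC50; n=5 per cell line.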

aqueous solubility = assay type: physicochemical
[9] = tested on: Bcl2 and Mcl1 protein levels; test: western blot of Bcl2 and Mcl1 proteins in cytoplasmic fractions; assay type: cell-based; conditions: U251 and XD456; 10 uM for 48 hours
Summary of the method: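 U251 and PDGx XD456 cells were treated for 48 h with test compound or vehicle. Nuclear and cytoplasmic fractions were separated with NE-PER reagents and verified by lamin A/C (nuclear) and tubulin alpha (cytoplasmic). Bcl2 and Mcl1 were detected by western blot.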

Mcl1 mRNA = test: Taqman quantification of Mcl1 mRNA in glioma cell lines; assay type: cell-based; conditions: for average decrease of Mcl1/18S mRNA ratio: 10 uM for 24 hours
Summary of the method: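 Glioma cells (U251, U87, LN229) were exposed to 10 uM test compound or vehicle for 24 h. mRNA was isolated with RNeasy Mini Kit and QIAshredder columns. Bcl2, Mcl1 and 18S transcripts were quantified by Taqman gene-specific probes. Bcl2/18S and Mcl1/18S ratios were compared with vehicle control; three experiments.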

[10] = in vivo pharmacokinetic assessment; set-up: species or system C57Bl/6 mice; conditions: mouse
[11] = tested on: cleaved caspase-3 and cleaved PARP; test: western blot of apoptosis markers; assay type: cell-based; conditions: glioma cell lines; 10 uM for 48 hours
Summary of the method: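 Glioma cell lines were given 10 uM test compound or vehicle for 48 h. Cleaved PARP and cleaved caspase-3 were probed by western blot.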

[12] = tested on: PDGx XD456 glioma cell line; test: cell cycle analysis; assay type: cell-based, human; conditions: 10 uM for 18 hours
[13] = target: interaction of the HuR protein with Bcl2 and Mcl1 mRNAs (Homo sapiens, UniProt Q15717); test: HuR/mRNA co-immunoprecipitation assay; assay type: cell-based; conditions: U251 cells
Summary of the method: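 Run in U251 cells with the RiboCluster Profiler RIP-assay kit and a polyclonal anti-HuR antibody. Co-precipitated Bcl2 and Mcl1 transcripts and 18S RNA were quantified by Taqman with gene-specific probes. Binding was compared with vehicle-treated control.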

U251 glioma cell line [14] = test: PrestoBlue cell viability assay, U251; assay type: cell-based
Summary of the method: as §2

U251 cell line [15] = test: soft agar colony formation assay, U251; assay type: cell-based
Summary of the method: (§3)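 Soft agar format: cells embedded in a 0.45% low-melting agarose top layer over a 0.9% agarose bottom layer. Colonies were stained with 0.1% crystal violet and counted after three weeks. n=3 attached, n=4 soft agar; Student t-test.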

U251 cell line [16] = test: attached cell colony formation assay, U251; assay type: cell-based
Bcl2 mRNA = test: Taqman quantification of Bcl2 mRNA in glioma cell lines; assay type: cell-based; conditions: 10 uM for 24 hours
XD456 cell line [17] = test: soft agar colony formation assay, XD456; assay type: cell-based, human
Summary of the method: as §3

HuR protein = test: western blot of HuR protein levels; assay type: cell-based

HuR dimerization (HuR-Nluc + HuR-Cluc reporter, U251 cells), sequence (Q15717 2-326 limits assumed): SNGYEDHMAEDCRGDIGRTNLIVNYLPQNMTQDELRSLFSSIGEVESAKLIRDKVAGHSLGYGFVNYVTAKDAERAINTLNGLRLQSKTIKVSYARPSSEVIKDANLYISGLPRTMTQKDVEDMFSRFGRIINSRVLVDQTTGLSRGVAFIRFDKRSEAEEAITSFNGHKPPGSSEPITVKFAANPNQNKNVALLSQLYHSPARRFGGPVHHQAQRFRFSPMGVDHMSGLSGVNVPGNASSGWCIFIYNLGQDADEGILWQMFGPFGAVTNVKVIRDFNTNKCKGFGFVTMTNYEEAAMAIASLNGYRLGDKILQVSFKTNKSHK
interaction of the HuR protein with Bcl2 and Mcl1 mRNAs, sequence (Q15717 2-326 limits assumed): as above

IC50 [1]: 4 ± 0.6 µM | weight changes compared to the control group [2]: not significant | maximum inhibition of HuR dimerization ([7]; 6 hours of cell treatment): 90±1% | IC50 for inhibition of HuR dimerization, after increase in HuR dimerization by two fold ([7]; U251 with dox-inducible HuR-dimerization reporters, 6 hours): 1.9 ± 0.1 µM | HuR inhibition potential in the presence of kinase inhibitors ([7]; all evaluated kinase inhibitors): retained its HuR inhibition potential | IC50 ([7]; read-out: IC50 for inhibition of HuR dimerization, before increase in HuR dimerization, U251 with dox-inducible HuR-dimerization reporters, 6 hours): 1.2 ± 0.1 µM | IC50 ([7]; read-out: IC50 of inhibition of HuR dimerization, U251 cells co-expressing HuR-Nluc and HuR-Cluc, 6 hours of treatment): 1.2 ± 0.2 µM | kinase inhibition potential (kinases): reduced kinase inhibition potential | IC50 (LN229 glioma cell line [8]): 3.2 ± 0.6 µM | aqueous solubility (aqueous solubility): readily soluble | brain-to-plasma concentration ratio [10]: 0.42±0.05 | BBB permeability ([10]; in vivo): superior BBB permeability | half-life ([10]; 10 mg/kg by IP): 9.6 min | interaction of HuR protein with Bcl2 and Mcl1 mRNAs compared to control [13]: significant reduction | IC50 for inhibition of cell viability, after enhancement of HuR-dimer formation by two fold (U251 glioma cell line [14]; U251 with dox-inducible HuR-dimerization reporters, 48 hours): 8.0 ± 0.8 µM | IC50 (U251 glioma cell line [14]; read-out: IC50 cell viability, U251, 48 hours of treatment): 2.8 ± 0.6 µM | IC50 (U251 glioma cell line [14]; read-out: IC50 for inhibition of cell viability, before enhancement of HuR-dimer formation, U251 with dox-inducible HuR-dimerization reporters, 48 hours): 2.8 ± 0.4 µM
SMILES: CN(c1ccc2ncc(-c3ccc4cn[nH]c4c3)n2n1)C1CCOCC1 [SRI-42127]
tumor progression (tumor reporter luminescence signal) compared to control group [2]: reduction of tumor progression; also recorded: not statistically significant | increase of cells in G1 phase compared to control (U251 glioma cell line [3]): 97±33% | reduction of cells in S phase compared to control (U251 glioma cell line [3]): 65±4% | astrocyte cytotoxicity (primary human astrocytes; concentrations below 15 uM): low neuronal and astrocyte cytotoxicity | cleaved caspase-3 activation in astrocytes (primary human astrocytes; up to 15 uM): did not observe significant alterations | half inhibition in the control reporter assay [4]: half inhibitions were not reached | increase of cells in G1 phase compared to control (LN229 glioma cell line [5]): 56±28% | reduction of cells in S phase compared to control (LN229 glioma cell line [5]): 60±3% | number of colonies (XD456 cell line [6]; 3uM): 34±12 | number of colonies (XD456 cell line [6]; 10 uM): No significant numbers of colonies were detected | decline of cellular metabolism of neurons (primary human neurons; 25 uM for 48 hours): about 44% | neuronal cytotoxicity (primary human neurons; concentrations below 15 uM): low neuronal and astrocyte cytotoxicity | cell numbers and cell sprouting of neurons (primary human neurons; up to 15 uM for 48 hours): remained unchanged | morphological changes of neurons (primary human neurons; up to 15 uM for 48 hours): no morphological changes | cleaved caspase-3 immunostaining in neurons (primary human neurons; up to 15 uM, 48 hours): no significant alterations | Bcl2 and Mcl1 protein levels in cytoplasmic fractions compared to control [9]: dramatic reduction | average decrease of Mcl1/18S mRNA ratio (Mcl1 mRNA; LN229): 87±8% | average decrease of Mcl1/18S mRNA ratio (Mcl1 mRNA; U87): 86±7% | average decrease of Mcl1/18S mRNA ratio (Mcl1 mRNA; U251): 95±3% | average decrease of Mcl1/18S mRNA ratio (Mcl1 mRNA; XD456): 90±9% | reduction in Mcl1 mRNA compared to control (Mcl1 mRNA; range over U251, U87, LN229, XD456, 10 uM, 24 h): 87–95% | signs of apoptosis [11]: cleaved caspase-3 and cleaved PARP | increase of cells in G1 phase compared to control [12]: 210±40% | reduction of cells in S phase compared to control [12]: 70±3% | number of colonies (U251 cell line [15]; 3uM): 90±70 | number of colonies (U251 cell line [15]; 10 uM): No significant numbers of colonies were detected | number of colonies (U251 cell line [16]; 3uM): 49±28 | number of colonies (U251 cell line [16]; 10 uM): No significant numbers of colonies were detected | average decrease of Bcl2/18S mRNA ratio (Bcl2 mRNA; LN229): 95±2% | average decrease of Bcl2/18S mRNA ratio (Bcl2 mRNA; U87): 95±2% | average decrease of Bcl2/18S mRNA ratio (Bcl2 mRNA; U251): 96±2% | average decrease of Bcl2/18S mRNA ratio (Bcl2 mRNA; XD456): 96±2% | number of colonies (XD456 cell line [17]; 3uM): 39±6 | number of colonies (XD456 cell line [17]; 10 uM): No significant numbers of colonies were detected | total HuR protein levels (HuR protein; 3 uM and 10 uM, 8–12 hours of treatment): did not alter | HuR cytoplasmic levels versus control (HuR protein; prolonged treatment): decrease
